The record followed here is ChEMBL document CHEMBL1143356, “Synthesis and characterization of a peripherally restricted CB1 cannabinoid antagonist, URB447, that reduces feeding and body-weight gain in mice” (Bioorg Med Chem Lett, 2009).

As usually defined, the EC50 is the concentration that produces a half-maximal response. What is called IC50 is the point on the concentration scale where inhibition reaches its midpoint. One may read the logP as a log measure of how a compound divides between an organic and an aqueous phase.

Data set [1] concerns the target Cannabinoid receptor 1 (Rattus norvegicus) (UniProt P20272). In words: Antagonist activity at CB1 receptor in rat cerebellar membrane by [35S]GTPgammaS binding assay. The note with it: Cerebellum. The class given is functional, cell membranes. In short, it runs like this: (§1)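 Rat cerebellar membranes (20 μg) from freshly dissected cerebella. Incubate 90 min at 30 °C with 0.05 nM [35S]GTPγS and graded compound concentrations, in 20 mM Tris pH 7.4 with 5 mM MgCl2, 0.1 M NaCl, 30 μM GDP, adenosine deaminase, 0.02% BSA and PMSF. Run ± 10 μM WIN-55212-2. Stop by centrifugation at 4 °C, wash the pellet, and count by liquid scintillation.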
(In general: Binding of GTPγS marks nucleotide exchange on a G protein.)

Data set [2] can be described thus: Drug level in Swiss mouse white adipose tissue at 20 mg/kg, ip after 15 mins. The class given is ADME, organism-based. Details: dose 20 mg/kg, route intraperitoneal. The settings on record: in vivo, 0.25 h. In short, it runs like this:
(§2)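 Mice dosed i.p. Blood and snap-frozen tissue are extracted in CH3OH:CHCl3:H2O and analysed by LC/MS on a cyano column with a water/methanol gradient containing acetic acid and ammonium acetate, at 0.4 mL/min.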

For data set [3], the system named is Mus musculus. As to the kind of experiment: Effect on motor activity in Swiss mouse assessed as number of light beam interruptions projecting across each cage at 20 mg/kg, ip. The data set is classed as functional, organism-based. Also noted: dose 20 mg/kg. In short, it runs like this: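 Male Swiss mice in the automated cages, dosed i.p. in saline/PEG-400/Tween-80 vehicle. Activity is counted as light-beam interruptions, recorded at the same time as feeding.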

The target of data set [4] is Cannabinoid receptor 2 (Mus musculus) (UniProt P47936). In words: Agonist activity at mouse CB2 receptor expressed in HEK293 cells assessed as cAMP accumulation at 1 uM by radioimmunoassay. The data set is classed as functional, cell-based. In short, it runs like this:
(§3)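 Stably transfected HEK cells carrying mouse CB2. Rinse in HEPES buffer (15 min), preincubate with IBMX 10 mM (15 min), then incubate with IBMX ± isoproterenol 10 μM (15 min), all at 37 °C in a shaking bath. Cannabinoid is present in both the preincubation and the incubation.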
For orientation: Changes in cAMP serve as a functional read-out for many G protein-coupled receptors.

Data set [5] has the same target. As to the kind of experiment: Agonist activity at mouse CB2 receptor expressed in HEK293 cells assessed as inhibition of isoproterenol-induced cAMP accumulation at 1 uM by radioimmunoassay. The data set is classed as functional, cell-based. In short, it runs like this: as §3
For data set [6], the target named is T1, Cannabinoid receptor 1 (Rattus norvegicus, UniProt P20272). In words: Antagonist activity at CB1 receptor in rat cerebellar membrane assessed as inhibition of WIN-55212-2-induced [35S]GTPgammaS binding by liquid scintillation counting. The data set is classed as functional, cell membranes, Cerebellum. In short, it runs like this: as §1
A short description of data set [7]: Plasma concentration in Swiss mouse at 20 mg/kg, ip after 30 mins. Details: dose 20 mg/kg, route intraperitoneal. The settings on record: read-out: Cmax. The class given is ADME, organism-based. In short, it runs like this:
as §2

For data set [8], the system named is Mus musculus. As to the kind of experiment: Inhibition of WIN-55212-2-induced hypothermia in Swiss mouse assessed as change in body temperature at 20 mg/kg ip administered 30 mins before WIN-55212-2 challenge. The class given is functional, organism-based. Details: dose 20 mg/kg. Summed up: (§4)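 Mice dosed i.p. Rectal temperature taken with a digital probe and reported as change from baseline.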

The target of data set [9] is Cannabinoid receptor 2 (Homo sapiens, UniProt P34972). In words: Displacement of [3H]WIN-55212-2 from human CB2 receptor expressed in CHO-K1 cells by liquid scintillation counting. The class given is cell-based. In general terms: Loss of bound radioactivity is the signal in a displacement assay; it reports binding, not function.
The target in data set [10] is T1, Cannabinoid receptor 1. As to the kind of experiment: Displacement of [3H]WIN-55212-2 from CB1 receptor in rat cerebellar membrane by liquid scintillation counting. The data set is classed as cell membranes, Cerebellum.
The test system of data set [11] is Mus musculus. As to the kind of experiment: Inhibition of WIN-55212-2-induced catalepsy in Swiss mouse at 20 mg/kg ip administered 30 mins before WIN-55212-2 challenge measured after 30 mins by ring catalepsy test. The class given is functional, organism-based. Details: dose 20 mg/kg. Summed up:
(§5)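 Mice dosed i.p. Ring test scored by a blinded observer as total time cataleptic during a 3-min observation.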

Data set [12] concerns Mus musculus. As to the kind of experiment: Antiobesity activity in ob/ob mouse assessed as reduction of body weight gain at 20 mg/kg, ip once daily for 2 weeks. The data set is classed as functional, organism-based. Also noted: dose 20 mg/kg.
A short description of data set [13]: Lipophilicity, log P of the compound. The class given is physicochemical. The settings on record: octanol/water.
The test system of data set [14] is Mus musculus. In words: Anorexic activity in Swiss mouse assessed as reduction of food intake at 5 mg/kg, ip administered 30 mins before dark onset after 24 hrs. The data set is classed as functional, organism-based. Also noted: dose 5 mg/kg. Summed up:
(§6)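 Male Swiss mice (20-25 g) housed singly in automated feeding cages after 4 days of habituation. Dose i.p. in saline/10% PEG-400/10% Tween-80 before dark onset. Weight of food removed is logged continuously and expressed as food per kg body weight.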

For data set [15], the system named is Mus musculus. As to the kind of experiment: Antianalgesic activity in Swiss mouse assessed as inhibition of (R)-methanandamide-induced analgesic effect at 20 mg/kg, ip administered 30 mins before (R)-methanandamide challenge measured for 45 mins by formalin planter test. The data set is classed as functional, organism-based. Details: dose 20 mg/kg. In short, it runs like this: (§7)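 Formalin test in mice. Inject 10 μL of 5% formaldehyde (vehicle: saline/5% PEG-400/5% Tween-80) into the plantar paw, with (R)-methanandamide dissolved in the formalin. Give the antagonist i.p. 30 min before formalin. A blinded observer scores paw licking and biting for 45 min (phase I 0-15 min, phase II 15-45 min).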

Data set [16] relates to Mus musculus. As to the kind of experiment: Anorexic activity in Swiss mouse assessed as reduction of food intake at 20 mg/kg, ip administered 30 mins before dark onset after 24 hrs. The class given is functional, organism-based. Also noted: dose 20 mg/kg. In short, it runs like this: as §6
The test system of data set [17] is Mus musculus. As to the kind of experiment: Antianalgesic activity in Swiss mouse assessed as inhibition of (R)-methanandamide-induced analgesic effect at 2 mg/kg, ip administered 30 mins before (R)-methanandamide challenge measured for 45 mins by formalin planter test. The class given is functional, organism-based. Details: dose 2 mg/kg. In short, it runs like this: as §7

The test system of data set [18] is Mus musculus. As to the kind of experiment: Inhibition of WIN-55212-2-induced hypothermia in Swiss mouse assessed as change in body temperature at 2 mg/kg ip administered 30 mins before WIN-55212-2 challenge. The class given is functional, organism-based. Details: dose 2 mg/kg. In short, it runs like this: as §4
The test system of data set [19] is Mus musculus. As to the kind of experiment: Inhibition of WIN-55212-2-induced catalepsy in Swiss mouse at 5 mg/kg ip administered 30 mins before WIN-55212-2 challenge measured after 30 mins by ring catalepsy test. Also noted: dose 5 mg/kg. The class given is functional, organism-based. Summed up: as §5
Data set [20] concerns Mus musculus. As to the kind of experiment: Antiobesity activity in ob/ob mouse assessed as reduction of food intake at 20 mg/kg, ip once daily for 2 weeks. Also noted: dose 20 mg/kg. The data set is classed as functional, organism-based.

Calls of active or inactive are those of the source. The rule behind the calls is not given here.

Chain of Cannabinoid receptor 2 (P34972 whole entry): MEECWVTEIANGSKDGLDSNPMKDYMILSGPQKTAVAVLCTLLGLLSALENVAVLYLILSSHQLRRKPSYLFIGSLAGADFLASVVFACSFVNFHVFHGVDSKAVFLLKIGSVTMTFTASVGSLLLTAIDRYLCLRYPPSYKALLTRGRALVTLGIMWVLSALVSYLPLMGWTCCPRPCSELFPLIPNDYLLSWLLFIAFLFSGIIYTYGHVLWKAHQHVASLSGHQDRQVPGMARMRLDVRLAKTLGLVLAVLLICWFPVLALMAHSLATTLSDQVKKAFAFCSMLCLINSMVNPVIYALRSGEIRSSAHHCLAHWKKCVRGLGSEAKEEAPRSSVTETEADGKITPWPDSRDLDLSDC
T1 sequence (P20272 whole entry): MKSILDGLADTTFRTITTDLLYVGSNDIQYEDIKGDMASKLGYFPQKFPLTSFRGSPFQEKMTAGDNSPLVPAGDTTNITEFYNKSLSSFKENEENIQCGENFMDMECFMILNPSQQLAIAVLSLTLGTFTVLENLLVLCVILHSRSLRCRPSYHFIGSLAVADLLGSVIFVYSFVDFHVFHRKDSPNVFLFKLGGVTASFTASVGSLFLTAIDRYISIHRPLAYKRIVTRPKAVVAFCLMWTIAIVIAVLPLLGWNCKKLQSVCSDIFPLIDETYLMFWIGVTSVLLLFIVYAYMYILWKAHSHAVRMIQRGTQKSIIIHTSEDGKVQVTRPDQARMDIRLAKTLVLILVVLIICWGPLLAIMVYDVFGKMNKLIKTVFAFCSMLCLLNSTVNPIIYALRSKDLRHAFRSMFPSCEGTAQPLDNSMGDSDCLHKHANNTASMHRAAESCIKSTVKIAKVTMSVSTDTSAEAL
Chain of Cannabinoid receptor 2 (Mus musculus) (P47936 whole entry): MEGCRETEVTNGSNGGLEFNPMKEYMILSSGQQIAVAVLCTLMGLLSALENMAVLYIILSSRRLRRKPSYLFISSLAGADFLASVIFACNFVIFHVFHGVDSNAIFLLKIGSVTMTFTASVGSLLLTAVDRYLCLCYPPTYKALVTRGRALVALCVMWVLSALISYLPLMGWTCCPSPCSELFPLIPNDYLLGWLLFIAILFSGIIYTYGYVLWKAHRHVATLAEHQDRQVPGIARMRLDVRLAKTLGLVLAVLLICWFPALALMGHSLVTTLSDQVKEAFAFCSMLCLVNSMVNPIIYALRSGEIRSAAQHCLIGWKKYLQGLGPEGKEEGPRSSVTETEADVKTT
Chain of Cannabinoid receptor 1 (Rattus norvegicus) (P20272 whole entry): as the sequence (P20272 whole entry) above

On to `Cc1c(C(=O)c2ccccc2)c(N)c(-c2ccccc2)n1Cc1ccc(Cl)cc1`, for which the result in data set [1], in data set [3], in [8], in data set [11], in data set [14] and in [16] was inactive. Moreover, the Cmax in [2] was 42 nmol/g. Also, the Activity in data set [4] was found to be 5.9 pmol; in [5] it was 14.3 pmol. Also, the EC50 in data set [6] came out at 4900 nM. In addition, the concentration at 0.5 h in [7] is 596 nM. The values for the IC50 in data set [9] and in data set [10] were 41 nM and 313 nM, respectively. For the same compound, the result in data set [12] and in data set [15] was Active. Also, the logP in data set [13] was found to be 6.39.

Turning to `Cc1[nH]c(-c2ccccc2)c(N)c1C(=O)c1ccccc1`, the IC50 in data set [9] and in data set [10] was more than 1000 nM in each case.

On to `Cc1c(C(=O)NC2C3CC4CC(C3)CC2C4)cc(-c2ccccc2)n1Cc1ccc(Cl)cc1` (configuration not stated), for which the IC50 in data set [9] is 11 nM; in [10], 70 nM.

As for `Cc1c(C(=O)NC2CC3CCC2C3)cc(-c2ccccc2)n1Cc1ccc(Cl)cc1` (configuration not stated), the IC50 is 420 nM in data set [9] and more than 1000 nM in data set [10].

In the case of `Cc1c(C(=O)NN2CCCCC2)nn(-c2ccc(Cl)cc2Cl)c1-c1ccc(Cl)cc1`, the result in data set [17], in data set [18], in [19] and in [20] was Active.

On to `Cc1c(C(=O)c2ccccc2)cc(-c2ccccc2)n1Cc1ccc(Cl)cc1`, for which the results for the IC50 in data set [9] and in data set [10] were 498 nM and more than 1000 nM, respectively.

Consider `Cc1c(C(=O)NN2CCCCC2)cc(-c2ccccc2)n1Cc1ccc(Cl)cc1`, for which the 50% inhibitory concentration (IC50) in data set [9] and in data set [10] was more than 1000 nM in each case.

Take `Cc1c(C(=O)NC2C3CC4CC(C3)CC2C4)c(Br)c(-c2ccccc2)n1Cc1ccc(Cl)cc1` (configuration not stated): the IC50 in data set [9] was 123 nM; in data set [10], more than 1000 nM.
